Data published in ChEMBL document CHEMBL1129495, “Highly selective bradykinin agonists and antagonists with replacement of proline residues by N-methyl-D- and L-phenylalanine” (J Med Chem, 1996).

Columns and labels:
[1] = Inhibitory activity against low affinity binding site of Bradykinin receptor in guinea pig ileum; format: tissue-based; details: Cavia porcellus
Method in brief: (§1)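 Fresh rat myometrial or guinea pig ileum membranes (0.3–0.5 mg protein) incubated 30 min at 4 °C with 0.05 nM [3H]BK and increasing peptide concentrations. Buffer: 25 mM TES pH 6.8, 1 µM captopril, 1 mM DTE, bacitracin, BSA. Samples filtered on PEI-treated GF/C and counted. High- and low-affinity IC50s from Tobler–Engel analysis; duplicates.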

[2] = Inhibitory activity against low affinity binding site of Bradykinin receptor in rat uterus membrane was reported.; format: cell membranes; method in brief: as §1
[3] = Inhibitory activity against high affinity binding site of Bradykinin receptor in rat uterus membrane was reported.; format: cell membranes; method in brief: as §1
[4] = Inhibitory activity against high affinity binding site of Bradykinin receptor in guinea pig ileum was reported.; format: tissue-based; details: Cavia porcellus; method in brief: as §1
Rattus norvegicus [5] = organism: Rattus norvegicus; test: Agonistic activity was evaluated in Estrus Rat Uterus Assay; format: functional
Method in brief: (§2)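 Uteri from female Wistar rats (180–200 g) given diethylstilbestrol 100 µg/kg sc 16 h before use. Distal horns held in de Jalon solution at 28 °C under 0.5 g resting tension, with isotonic contractions recorded. BK was dosed every 4 min and left in the bath 45 s. Agonist activity by Schild 4-point method, expressed as percent of BK activity.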

Cavia porcellus [6] = organism: Cavia porcellus; test: Antagonistic activity was evaluated in Guinea pig ileum assay.; format: functional; set-up: scale not given: the % may be the effect or the level left
Method in brief: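 Guinea pig terminal ileum in Tyrode at 37 °C under 0.5 g tension, isotonic recording. Analog added 5 min before a cumulative BK dose–response curve (maximum at 0.3 µM BK). pA2 is the negative log of the antagonist concentration that reduces the effect of a double BK dose to that of a single dose. Means of 3–7 determinations.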

Cavia porcellus [7] = organism: Cavia porcellus; test: Antagonistic activity was evaluated in Guinea pig lung strip assay.; format: functional; set-up: scale not given: the % may be the effect or the level left
Method in brief: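 Lower-lobe lung strips (2–3 mm) from guinea pigs (400–600 g) in Krebs–Henseleit at 37 °C under 1 g load, with isometric tension recorded. After 1 h equilibration, peptide was given 5 min before an ED50 dose of BK. Cumulative BK curves covered 0.01–10 µM. pA2 by the van Rossum method.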

[8] = Selectivity for rat uterus is expressed as the ratio RUT/GPI; format: functional
Method in brief: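 Ratio of agonist activity (percent of BK) in estrus rat uterus to that in guinea pig ileum, both from isotonic contraction assays using the Schild 4-point method.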

Rattus norvegicus [9] = organism: Rattus norvegicus; test: Agonistic activity against selectivity for smooth muscle contraction in rat uterus.; format: functional, Muscle tissue; method in brief: as §2
Cavia porcellus [10] = organism: Cavia porcellus; test: Agonistic activity against selectivity for smooth muscle contraction in guinea pig ileum.; format: functional, Muscle tissue
Method in brief: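 Isolated terminal ileum (1.5 cm) from guinea pigs fasted 16 h, in Tyrode at 37 °C. Isotonic contractions recorded under 0.5 g resting tension. Agonist activity measured by Schild 4-point method against BK doses of 1 and 2 nM, expressed as percent of BK activity.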

SMILES	IC50 [1]	IC50 [2]	IC50 [3]	IC50 [4]	Activity (Rattus norvegicus [5])	Activity (Cavia porcellus [6])	Activity (Cavia porcellus [7])	Ratio [8]	Activity (Rattus norvegicus [9])	Activity (Cavia porcellus [10])
CN(C(=O)[C@H](CO)NC(=O)[C@H](Cc1ccccc1)NC(=O)CNC(=O)[C@@H]1CCCN1C(=O)[C@@H]1CCCN1C(=O)[C@H](CCCN=C(N)N)NC(=O)[C@H](N)CCCN=C(N)N)[C@@H](Cc1ccccc1)C(=O)N[C@@H](Cc1ccccc1)C(=O)N[C@@H](CCCN=C(N)N)C(=O)O	1 nM	33 nM	–	–	–	–	–	–	–	–
CN(C(=O)[C@H](CO)NC(=O)[C@H](Cc1ccccc1)NC(=O)CNC(=O)[C@@H]1C[C@@H](O)CN1C(=O)[C@@H]1CCCN1C(=O)[C@H](CCCN=C(N)N)NC(=O)[C@H](N)CCCN=C(N)N)[C@H](Cc1ccccc1)C(=O)N(C)[C@@H](Cc1ccccc1)C(=O)N[C@@H](CCCN=C(N)N)C(=O)O	33 nM	18 nM	0.33 nM	–	–	–	–	–	–	–
CN(C(=O)[C@@H](N)CCCN=C(N)N)[C@H](Cc1ccccc1)C(=O)N1CCC[C@H]1C(=O)NCC(=O)N[C@@H](Cc1ccccc1)C(=O)N[C@@H](CO)C(=O)N1CCC[C@H]1C(=O)N[C@@H](Cc1ccccc1)C(=O)N[C@@H](CCCN=C(N)N)C(=O)O	3780 nM	100 nM	–	57 nM	0.15%	0.15%	0.05%	–	–	–
NC(N)=NCCC[C@H](NC(=O)[C@H](Cc1ccccc1)NC(=O)[C@@H](Cc1ccccc1)NC(=O)CNC(=O)[C@H](Cc1ccccc1)NC(=O)CNC(=O)[C@@H]1CCCN1C(=O)[C@@H]1CCCN1C(=O)[C@@H](N)CCCN=C(N)N)C(=O)O	–	–	–	–	–	–	–	100	31%	0.3%
CN(C(=O)[C@H](CO)NC(=O)[C@H](Cc1ccccc1)NC(=O)CNC(=O)[C@@H]1CCCN1C(=O)[C@@H]1CCCN1C(=O)[C@@H](N)CCCN=C(N)N)[C@@H](Cc1ccccc1)C(=O)N[C@@H](Cc1ccccc1)C(=O)N[C@@H](CCCN=C(N)N)C(=O)O	700 nM	500 nM	–	–	0.2%	0.03%	0.1%	–	–	–
CC[C@@H](C)[C@@H](N)C(=O)N[C@@H](CO)C(=O)N[C@@H](CCCN=C(N)N)C(=O)N1CCC[C@H]1C(=O)N1CCC[C@H]1C(=O)NCC(=O)N[C@@H](Cc1ccccc1)C(=O)N[C@@H](CO)C(=O)N1CCC[C@H]1C(=O)N[C@@H](Cc1ccccc1)C(=O)N[C@@H](CCCN=C(N)N)C(=O)O	–	–	–	–	–	–	–	25	271%	11%
NC(N)=NCCC[C@@H](N)C(=O)N[C@@H](CCCN=C(N)N)C(=O)N1CCC[C@H]1C(=O)N1C[C@H](O)C[C@H]1C(=O)NCC(=O)N[C@@H](Cc1cccs1)C(=O)N[C@@H](CO)C(=O)N1CCC[C@H]1C(=O)N[C@@H](Cc1cccs1)C(=O)N[C@@H](CCCN=C(N)N)C(=O)O	–	–	–	–	–	–	–	30	237%	7%
CN(C(=O)[C@@H]1CCCN1C(=O)[C@@H](N)CCCN=C(N)N)[C@@H](Cc1ccccc1)C(=O)NCC(=O)N[C@@H](Cc1ccccc1)C(=O)N[C@@H](CO)C(=O)N1CCC[C@H]1C(=O)N[C@@H](Cc1ccccc1)C(=O)N[C@@H](CCCN=C(N)N)C(=O)O	8000 nM	375 nM	0.2 nM	2.6 nM	0.03%	0.05%	0.03%	–	–	–
CC(C)(NC(=O)[C@@H](Cc1c[nH]c2ccccc12)NC(=O)[C@H](Cc1ccccc1)NC(=O)CNC(=O)[C@@H]1CCCN1C(=O)[C@@H]1CCCN1C(=O)[C@@H](N)CCCN=C(N)N)C(=O)N[C@@H](Cc1ccccc1)C(=O)N[C@@H](CCCN=C(N)N)C(=O)O	–	–	–	–	–	–	–	0.442	100%	226%
CN(C(=O)[C@@H]1CCCN1C(=O)[C@@H](N)CCCN=C(N)N)[C@H](Cc1ccccc1)C(=O)NCC(=O)N[C@@H](Cc1ccccc1)C(=O)N[C@@H](CO)C(=O)N1CCC[C@H]1C(=O)N[C@@H](Cc1ccccc1)C(=O)N[C@@H](CCCN=C(N)N)C(=O)O	1400 nM	57 nM	0.3 nM	–	0.02%	0.03%	0.03%	–	–	–
